Mdm2 MdmX PPI: disrupts the human Mdm2-MdmX interaction | O15151+Q00987 | SaOS-2 split-luciferase Mdm2/MdmX complementation, luminescence | inhibition, % at 8 µM | 330,000 compounds, 3% hits | AID 485346;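 active = inhibition of at least 50% at 8 µM in the primary screen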
Target sequence (O15151 whole entry, looked up): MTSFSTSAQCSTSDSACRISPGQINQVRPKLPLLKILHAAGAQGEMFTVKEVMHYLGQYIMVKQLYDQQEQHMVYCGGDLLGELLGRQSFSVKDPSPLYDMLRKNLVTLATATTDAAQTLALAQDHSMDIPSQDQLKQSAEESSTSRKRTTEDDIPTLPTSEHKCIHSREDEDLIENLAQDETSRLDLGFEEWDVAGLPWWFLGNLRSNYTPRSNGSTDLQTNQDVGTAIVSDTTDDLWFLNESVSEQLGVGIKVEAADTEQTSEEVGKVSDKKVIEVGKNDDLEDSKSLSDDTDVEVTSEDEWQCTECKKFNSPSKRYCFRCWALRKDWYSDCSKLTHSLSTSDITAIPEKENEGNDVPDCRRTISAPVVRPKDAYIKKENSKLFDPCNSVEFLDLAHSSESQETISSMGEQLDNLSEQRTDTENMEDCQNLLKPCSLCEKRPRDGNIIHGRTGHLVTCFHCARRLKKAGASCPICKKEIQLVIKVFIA
Target sequence (Q00987 whole entry, looked up): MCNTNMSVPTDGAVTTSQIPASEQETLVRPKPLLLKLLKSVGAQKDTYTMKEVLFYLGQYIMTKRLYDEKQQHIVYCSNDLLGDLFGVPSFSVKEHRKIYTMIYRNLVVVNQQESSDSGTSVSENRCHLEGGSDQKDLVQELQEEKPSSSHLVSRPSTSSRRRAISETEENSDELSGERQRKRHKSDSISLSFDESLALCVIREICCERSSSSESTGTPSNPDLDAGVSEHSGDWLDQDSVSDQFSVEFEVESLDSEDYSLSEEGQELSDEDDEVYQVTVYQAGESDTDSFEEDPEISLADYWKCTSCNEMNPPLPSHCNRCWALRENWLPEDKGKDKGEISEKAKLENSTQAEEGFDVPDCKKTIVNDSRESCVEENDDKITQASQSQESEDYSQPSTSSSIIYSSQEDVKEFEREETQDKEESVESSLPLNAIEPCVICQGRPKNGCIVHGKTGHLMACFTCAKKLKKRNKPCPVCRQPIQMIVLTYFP
UPR XBP1 act: adaptive UPR (XBP1) activation; CHO-XBP1 luciferase reporter, IRE1-XBP1 UPR activation, luminescence; percent of tunicamycin response, DMSO as zero; activation, % at 20 µM; 330,000 compounds, 0.33% hits; AID 463104;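 active = versus positive control, 20 µM dose yields 30% or more activation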
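Signal: luciferase luminescence; Assay system: CHO-XBP1 luciferase reporter cells; Amount: one thousand reporter cells per well; Dosing: 20 µM single concentration, DMSO 1%; Benchmarks: high control tunicamycin 10 µg/mL final, low control DMSO vehicle only; Schedule: 6 h compound exposure at 37 °C, 5% CO2; Evaluation: percent activation relative to tunicamycin reference.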
Dynein transport: dynein cargo transport inhibition; 3617.4 mouse cells, GR-EGFP nuclear translocation imaging; test concentration mostly 20 µM; stimulated with dexamethasone, 1 µM; stronger effect = lower value; z-score, hits read low; 220,000 compounds, 0.47% hits; AID 1381;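 active = plate z-score of nuclear minus cytoplasmic receptor signal below a set negative limit, without overly bright fluorescence or cell loss, cut at about -3.5 in these data, passing the limit was not always enough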;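 note: z-score of nuclear minus cytoplasmic ring GR-EGFP intensity difference per well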
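Also added: dexamethasone, 1.0 µM final. Medium: tet-free, stripped-serum medium. Detection: fixed, Hoechst-stained cells imaged at 10x for EGFP. Read-out: nuclear-to-cytoplasmic GR-EGFP distribution per well. Times: induction 48 h, compound 1 h, agonist 30 min.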
CHOP UPR activ: activators of apoptotic arm of unfolded protein response (CHOP) | CHO-CHOP luciferase reporter, UPR activation, luminescence; percent of tunicamycin response over DMSO baseline | activation, % at 10 µM | 330,000 compounds, 0.34% hits;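 active = at 10 µM dose, activation of 40% or more, normalized to positive control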
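assay system = CHO CHOP reporter cells | amount = 500 CHO-CHOP cells per well | buffer or medium = F12 with 10% FBS | incubation = 16-18 h cell attachment, then 6 h compound exposure, 37 °C | detection = luminescence read with Steady-Glo | read-out = percent activation relative to tunicamycin control | controls = tunicamycin high control, DMSO low control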
Beta2AR agonist: agonists of human beta-2 adrenergic receptor inducing internalization; AID 504454; Am2.2-beta2AR cells, FAP receptor internalization, flow cytometry; P07550; 340,000 compounds, 0.43% hits; response, % (no concentration beside the values);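 active = response above a set limit, near 3 SD of response in nonfluorescent compounds, cut at about 42% in these data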
MDM2 E3 inh: inhibitors of human Mdm2 E3 ubiquitin ligase | Q00987 | cell-based MDM2 ubiquitination luciferase reporter, 2 h; 0 = plate control, 100 = twice control, blank-subtracted | signal enhancement, % at 5 µM | 210,000 compounds, 0.11% hits | AID 1230;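 active = signal enhancement of 30% or more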;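 note: luminescence tracks abundance of the self-degrading MDM2-luciferase fusion protein; higher signal means inhibition of MDM2 E3 ligase activity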
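Test system: mammalian cells stably expressing self-ubiquitinating, self-degrading MDM2 E3–luciferase fusion; Amount: 2000 cells in each well; Medium: DMEM; Schedule: 4 h settle plus 2 h compound, 37 °C; Technique: SteadyLite luciferase luminescence after 15 min room-temperature reagent incubation; Benchmarks: plate control and blank wells.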
B2AR ag CP1: activates human beta-2 adrenergic receptor; shares compounds with Beta2AR agonist; Am2.2-beta2AR cells, FAP surface receptor, flow cytometry; stronger effect = lower value; percent response (surface receptor), % at 10 µM; 1,100 compounds, 25% hits;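 active = surface receptor percent response at or below 58%, roughly 3 SD from nonfluorescent compounds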
FAP fluor counter: flagged in Am2.2 fluorescence counterscreen for beta-2AR agonists | 1,100 tested, under 10 active | shares compounds with Beta2AR agonist | calls only at 10 µM | Am2.2 cells, FAP fluorogen flow cytometry; stronger effect = lower value;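 active = percent response below a set limit in fluorescence channel 1 and below 50% in channel 8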
Large screens that a line does not name were inactive (follow-up assays come after a bar, where shown). Shown are actives, neighbours in structure and some others; about 3.7% of the full set was active somewhere.

CCOc1ccc2nc(SCCNS(=O)(=O)c3ccccc3)sc2c1	Beta2AR agonist 61 | B2AR ag CP1 inactive | FAP fluor counter inactive
COc1cc(NS(=O)(=O)c2cc(C(=O)NCCc3ccccn3)ccc2OC)cc(OC)c1	none (no result: Dynein transport, MDM2 E3 inh)
O=C1NC(c2ccccc2)N=C2Oc3ccccc3C=C12 (stereo unspecified)	none (no result: Mdm2 MdmX PPI, UPR XBP1 act, Dynein transport, CHOP UPR activ, MDM2 E3 inh)
CN(C)CC/C=C1\c2ccccc2Sc2ccc(Cl)cc21	Beta2AR agonist 53 (no result: MDM2 E3 inh) | B2AR ag CP1 inactive | FAP fluor counter inactive
COC(=O)c1cccc(S(=O)(=O)N(Cc2ccco2)Cc2cc3ccc(OC)cc3[nH]c2=O)c1	none
COc1cc(OC)nc(NC(=O)CSc2nnc(-c3ccccc3)n2C2CCCCC2)n1	Beta2AR agonist 97 (no result: MDM2 E3 inh) | B2AR ag CP1 19 | FAP fluor counter inactive
O=C(NCCNc1ccc([N+](=O)[O-])cc1)c1ccccc1Br	Beta2AR agonist 46 | B2AR ag CP1 inactive | FAP fluor counter inactive
O=C(Nc1ccc2nc(SCc3ccc(Cl)cc3)sc2c1)c1ccccc1C(=O)N1CCOCC1	Beta2AR agonist 107 | B2AR ag CP1 17 | FAP fluor counter inactive
O=C(CCNC(=O)C1CCN(S(=O)(=O)c2ccccc2)CC1)Nc1ccccc1	Beta2AR agonist 48 (no result: Dynein transport, MDM2 E3 inh) | B2AR ag CP1 inactive | FAP fluor counter inactive
CCOC(=O)c1c(-c2ccccc2)csc1NC(=O)CCN1C(=O)c2ccccc2C1=O	none
Nc1cc(N)nc(SCc2cc([N+](=O)[O-])cc3c2OCOC3)n1	Beta2AR agonist 55 | B2AR ag CP1 10.0 | FAP fluor counter inactive
O=C(Nc1ccc(N2CCN(C(=O)c3ccccc3)CC2)cc1)c1ccc(Br)o1	none | B2AR ag CP1 inactive | FAP fluor counter inactive
CCN1CCN(c2ccc(NC(=O)c3ccc(Br)o3)cc2)CC1	none (no result: Dynein transport, MDM2 E3 inh) | B2AR ag CP1 inactive | FAP fluor counter inactive
COc1cccc(NC(=O)C(c2ccccc2)N2CCCCC2)c1 (stereo unspecified)	none | B2AR ag CP1 inactive | FAP fluor counter inactive
CC(C)NS(=O)(=O)c1ccc(NC(=O)C(C)OC(=O)CCC2CCCC2)cc1 (stereo unspecified)	none (no result: Dynein transport, MDM2 E3 inh)
NC(=O)c1cc2cc(Cc3ccccc3Cl)ccc2oc1=O	none
O=c1[nH]c2ccccc2cc1CN(Cc1ccco1)S(=O)(=O)c1ccccc1	none (no result: Dynein transport, MDM2 E3 inh) | B2AR ag CP1 inactive | FAP fluor counter inactive
CCCC(=O)N1CCN(c2ccc(NC(=O)c3ccc(Br)o3)cc2)CC1	none | B2AR ag CP1 inactive | FAP fluor counter inactive
COc1cc(Cl)nn(-c2ccccc2)c1=O	none
O=C(Nc1cc(C(F)(F)F)ccc1N1CCCC1)C1CCCO1 (stereo unspecified)	none (no result: Dynein transport, MDM2 E3 inh)
N#CC(C(=S)Nc1ccccc1)c1nc2ccccc2[nH]1 (stereo unspecified)	none | B2AR ag CP1 inactive | FAP fluor counter inactive
Cc1ccc2c(c1)S(=O)(=O)N(C)C(c1ccccc1)=C2	none (no result: Mdm2 MdmX PPI, UPR XBP1 act, Dynein transport, CHOP UPR activ, MDM2 E3 inh)
COc1ccc(N(C(=O)c2snc(C(N)=O)c2N)C(C(=O)NC2CCCC2)c2cccs2)cc1OC (stereo unspecified)	none (no result: Dynein transport, MDM2 E3 inh)
O=C(Cc1ccccc1)NC1(Cc2ccc(O)cc2)CCCCC1	Beta2AR agonist 57 | B2AR ag CP1 47 | FAP fluor counter inactive
COc1ccc(S(=O)(=O)N(Cc2ccco2)Cc2cc3ccccc3[nH]c2=O)cc1	none (no result: Dynein transport, MDM2 E3 inh) | B2AR ag CP1 inactive | FAP fluor counter inactive
Cc1ccc2c(c1)C(=O)N(CCCCO)C2=O	Beta2AR agonist 84 | B2AR ag CP1 inactive | FAP fluor counter inactive
CC1CCC(NC(=O)CCS(=O)(=O)c2ccc3c(c2)CCN3C(=O)C2CC2)CC1 (stereo unspecified)	Beta2AR agonist 105 (no result: Dynein transport, MDM2 E3 inh) | B2AR ag CP1 18 | FAP fluor counter inactive
COc1ccc(/C=C2\SC(=S)N(CCC(=O)N3CCCCC3CCO)C2=O)cc1 (stereo unspecified)	none (no result: Dynein transport, MDM2 E3 inh)

Screening results as filed in PubChem BioAssay.
